Laboratory results as given in PMC4624502 (Experimental eye research, 2015).

Experiments:
[1] = target: T1, zIRBP (zebrafish IRBP, gene II product, full-length two-module) (Danio rerio, UniProt F1Q9N9); assay: fluorescence titration, enhancement of retinol fluorescence; type: binding
T1 sequence (F1Q9N9 22-615): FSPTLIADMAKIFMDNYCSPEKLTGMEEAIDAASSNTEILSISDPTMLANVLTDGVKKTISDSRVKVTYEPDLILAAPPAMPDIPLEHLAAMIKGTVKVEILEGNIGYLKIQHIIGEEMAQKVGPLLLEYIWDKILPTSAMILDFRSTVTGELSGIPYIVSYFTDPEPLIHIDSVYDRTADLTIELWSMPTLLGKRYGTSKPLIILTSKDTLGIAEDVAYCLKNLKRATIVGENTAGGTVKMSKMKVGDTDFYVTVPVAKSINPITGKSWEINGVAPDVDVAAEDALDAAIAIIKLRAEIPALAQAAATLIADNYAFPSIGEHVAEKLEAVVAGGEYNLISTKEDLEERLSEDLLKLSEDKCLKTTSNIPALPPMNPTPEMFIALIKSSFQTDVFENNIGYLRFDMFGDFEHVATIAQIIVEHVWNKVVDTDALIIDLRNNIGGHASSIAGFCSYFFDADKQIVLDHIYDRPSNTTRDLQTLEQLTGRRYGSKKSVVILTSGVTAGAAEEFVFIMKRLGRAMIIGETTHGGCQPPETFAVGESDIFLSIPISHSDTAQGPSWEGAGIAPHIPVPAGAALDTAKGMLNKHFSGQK
In short: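 Full-length zIRBP was expressed in E. coli BL21(DE3), His-trap purified, TEV-cleaved, and anion-exchange polished (>98% pure). Retinol in ethanol was added in 0.5 µL aliquots at 1 min intervals to 1 µM protein or to buffer (final alcohol ≤2%). Fluorescence was read at ex 330/em 480 nm with oleic acid at 0.0–0.112 µM. Kd came from a nonlinear least-squares one-site Hill fit.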

[2] = target: T2, zebrafish IRBP module 1 (z1) (Danio rerio, UniProt F1Q9N9); assay: X-ray crystal structure, […] Å; type: binding; settings: oleic acid in hydrophobic pocket of domain A; pH 7.5, PEG 8000
T2 sequence (F1Q9N9 22-330): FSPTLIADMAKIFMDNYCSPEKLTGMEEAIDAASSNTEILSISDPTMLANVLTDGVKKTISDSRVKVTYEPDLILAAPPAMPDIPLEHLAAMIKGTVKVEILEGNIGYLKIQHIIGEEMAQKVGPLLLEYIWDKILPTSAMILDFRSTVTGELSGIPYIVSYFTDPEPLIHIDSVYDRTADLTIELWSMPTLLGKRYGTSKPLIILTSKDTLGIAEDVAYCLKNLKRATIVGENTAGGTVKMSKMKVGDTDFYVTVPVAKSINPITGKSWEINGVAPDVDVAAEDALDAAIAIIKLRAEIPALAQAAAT

Row | Compound | Kd [1] [nM] | X-ray crystal structure, 1.90 Å [2]
1 | CC1=C(/C=C/C(C)=C/C=C/C(C)=C/CO)C(C)(C)CCC1 [all-trans retinol] | 910 ± 50 | –
2 | CCCCCCCC/C=C\CCCCCCCC(=O)O [oleic acid] | – | electron density for an extended oleic acid molecule in domain A
